# Shown are actives, neighbours in structure and some others; about 3.5% of the full set was active somewhere.
# RGS4 inh: RGS4 inhibitors, primary screen, cell-based, HEK293 M3R inducible RGS4, calcium flux; Regulator of G-protein signaling 4 (Homo sapiens), P49798; Fluo-4 calcium flux; stronger effect = higher value; triggered by carbachol at its EC20; B-score at 10 µM; hit rate 0.45% among 310,000; AID 463165, 2010;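 active means B-score, a plate-corrected calcium signal, over three deviations above library mean, with baseline fluorescence within five deviations of library mean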;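 further: RGS4 expression induced by doxycycline in cells with stable M3 receptor; B-score is computed from the integrated fluorescence ratio over baseline after carbachol; higher B-score means a larger calcium signal and so more RGS4 inhibition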
# Target sequence (P49798 whole entry, looked up): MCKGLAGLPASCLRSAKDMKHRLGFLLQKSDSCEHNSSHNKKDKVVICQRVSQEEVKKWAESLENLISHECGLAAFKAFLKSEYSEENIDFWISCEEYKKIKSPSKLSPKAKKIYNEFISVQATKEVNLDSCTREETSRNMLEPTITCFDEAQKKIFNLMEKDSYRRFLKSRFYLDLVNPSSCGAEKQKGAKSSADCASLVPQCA
# MrgX1 allo act: positive allosteric modulators of MrgX1, primary screen, HEK293 cells, Fluo-4 calcium flux; B-score at 10 µM; hit rate 0.63% among 310,000; FDSS; stronger effect = higher value; Mas-related G-protein coupled receptor member X1 (Homo sapiens), Q96LB2; AID 588675, 2011;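 active means plate-corrected calcium response at least 3 library SD above typical, normal starting fluorescence, not activating the receptor alone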;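 further: compound read alongside a low EC10 to EC30 dose of BAM8-22 agonist; peak minus trough fluorescence over baseline measured at the second addition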
# Target sequence (Q96LB2 whole entry, looked up): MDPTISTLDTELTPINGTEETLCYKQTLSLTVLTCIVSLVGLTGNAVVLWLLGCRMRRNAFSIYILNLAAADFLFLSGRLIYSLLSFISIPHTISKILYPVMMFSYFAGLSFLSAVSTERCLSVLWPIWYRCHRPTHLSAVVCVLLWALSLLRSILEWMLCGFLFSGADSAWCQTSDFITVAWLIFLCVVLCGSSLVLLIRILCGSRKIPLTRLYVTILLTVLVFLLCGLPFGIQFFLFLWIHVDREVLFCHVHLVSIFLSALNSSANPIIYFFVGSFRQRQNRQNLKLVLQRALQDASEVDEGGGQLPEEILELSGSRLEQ
# MrgX1 antag: antagonists of human MrgX1 receptor, primary screen, HEK293 cells, Fluo-4 calcium flux; B-score at 10 µM; Mas-related G-protein coupled receptor member X1 (Homo sapiens), Q96LB2; hit rate 1.3% among 310,000; AID 588676, 2011; BAM8-22 antagonism; stronger effect = lower value;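 active means calcium-response B-score plate-corrected more than 3 library SD below zero, starting fluorescence within 5 deviations, no agonist response on first addition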;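 further: peak minus trough fluorescence over baseline after final BAM8-22 challenge near maximal dose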
# RGS4 act: RGS4 potentiators or activators, primary screen, cell-based, HEK293 M3R inducible RGS4, calcium flux; B-score at 10 µM; hit rate 0.92% among 310,000; carbachol calcium flux Fluo4; stronger effect = lower value;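 active means B-score of the integrated calcium signal more than 4 SD below the library mean, with starting fluorescence not abnormally high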;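 further: negative B-score means reduced calcium response which marks RGS4 activation or potentiation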
#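 test system = M3R-expressing HEK293 line, RGS4 induced by doxycycline | probe or stimulus = carbachol at ECmax as muscarinic agonist stimulus | timing = dye loading 30 min 37 °C, buffer rest 30 min RT | signal = calcium dye Fluo4 fluorescence | evaluation = B score from integrated fluorescence ratio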
# MrgX1 ag: agonists of human MrgX1 receptor, primary screen, HEK293 cells, Fluo-4 calcium flux; Fluo-4 calcium fluorescence, agonist mode; stronger effect = higher value; B-score at 10 µM; hit rate 0.44% among 310,000;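 active means calcium response B-score plate-corrected fluorescence ratio at least 3 library SD, with starting fluorescence B-score inside 5 SD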
#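 Assay system: stable human MrgX1 HEK293 cell line. Quantity: 15,000 cells per well. Schedule: cells plated overnight, dye loaded 0.5 h 37 °C, 0.5 h room temperature. Detection: Fluo-4 NW calcium-flux fluorescence, kinetic read. Read-out basis: peak-minus-minimum fluorescence over baseline, converted to B scores. Control set: positive and negative control wells on each plate.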
# * marks the source's active call; other numbers are inactive results; i = inactive; · = not tested or not shown.
SMILES,RGS4 inh,MrgX1 allo act,MrgX1 antag,RGS4 act,MrgX1 ag
Cc1oc(-c2ccccc2F)nc1CS(=O)(=O)CC(=O)NC1CCCC1,i,i,i,i,i
O=C(NC(C(=O)N/N=C/c1cccnc1)c1n[nH]c(=O)c2ccccc12)c1ccccc1 (centres undefined),i,i,i,i,36*
CCc1ccccc1NC(=S)N1N=CCC1c1ccccc1 (centres undefined),i,i,i,i,37*
C[C@H]1[C@H](C)CC[C@]2(C(=O)O)CC[C@]3(C)C(=CC[C@@H]4[C@@]5(C)C[C@@H](O)[C@H](O)C(C)(C)[C@@H]5CC[C@]43C)[C@H]12,i,i,i,-7.6*,i
Cc1ccc2c(c1)N(CCC(=O)NC(C)C)C(=O)CO2,i,i,i,i,i
CN1C(=O)C(C)(C)N(C(=O)c2cccc([N+](=O)[O-])c2)c2ccccc21,i,i,i,i,i
O=C(/C(=C/c1ccccc1)n1cncn1)c1ccc(Cl)cc1Cl,i,i,i,i,27*
O=C(c1ccc(Cl)cc1Cl)N1CCC(c2nc3c(nnn3Cc3ccco3)c(=O)[nH]2)CC1,i,i,i,i,i
Cc1onc(-c2cccc(Cl)c2Cl)c1C(=O)O/N=C(\N)c1ccc([N+](=O)[O-])o1,i,i,i,-8.7*,i
COc1ccc(C2NC(=S)NC(C)=C2C(=O)c2ccccc2)cc1OC (centres undefined),i,i,i,i,i
COc1cccc(C(=O)c2c(C)c(CCC#N)n3ccccc23)c1,i,i,i,i,i
Cc1ccc(-c2nnc(SCC(=O)CC(=O)Nc3ccccc3)n2-c2ccccc2)cc1,i,i,i,i,i
COc1ccccc1C1NC=C([N+](=O)[O-])C=C1[N+](=O)[O-] (centres undefined),i,i,i,i,29*
CCOC(=O)c1ccccc1OCc1cc(/C=N/NC(=O)c2cccnc2)ccc1OC,i,i,i,-7.9*,i
CCOc1cc(/C=C(\C#N)C(=O)Nc2cccc(C(=O)O)c2)ccc1OCc1ccccc1Cl,i,i,i,-8.6*,i
O=c1c(Cc2ccc(F)cc2)c(O)ccn1CCc1cnc[nH]1,i,i,i,i,i
N#C/C(=C\c1ccco1)Sc1nc2ccccc2s1,i,i,i,i,i
Cc1ccc(NC(=O)CN(C)C(=O)COC(=O)CNS(=O)(=O)c2ccc(Br)cc2Cl)cc1,i,i,i,i,59*
CCC(NC(C)C)C(O)c1ccc(O)c(O)c1 (centres undefined),i,i,i,i,27*
Cc1nn(-c2ccccc2)c(C)c1/C=N/NC(=O)c1cccs1,i,i,-7.1*,i,i
O=C(NCCNC(=O)c1ccccn1)c1ccc(F)cc1,i,i,i,i,i
O=[N+]([O-])c1ccccc1N/N=C1\CC2CC=CC12 (centres undefined),i,i,i,i,i
CCCCCC[n+]1c(-c2ccc(Cl)cc2Cl)csc1Nc1ccccc1,i,i,i,i,i
COc1ccc(C(=O)c2ccc(Cl)c([N+](=O)[O-])c2)cc1,i,7*,i,i,i
CCOc1ccc(C(=O)NC2CCN(C(=S)Nc3ccccc3C)CC2)cc1,i,i,i,i,i
SMILES,RGS4 inh,MrgX1 allo act,MrgX1 antag,RGS4 act,MrgX1 ag
CCOc1cc(/C=N/NC(=O)C(O)(c2ccccc2)c2ccccc2)ccc1OC(=O)c1ccco1,i,i,i,-10*,i
CCCCN(C)CCCNC(=O)c1cn(CC)c2ccc(S(=O)(=O)N3CCc4ccccc4C3)cc2c1=O,i,i,i,-7.7*,i
Cc1ccc2nc(-c3ccc(NC(=S)NC(=O)CC(C)C)cc3)sc2c1,i,i,i,i,i
COc1ccccc1C(CNC(=O)c1ccc(-c2ccccc2Cl)o1)N1CCCC1 (centres undefined),i,i,i,-7.1*,i
COc1cccc(N2CCN(C3CC(=O)N(c4ccc(F)c(Cl)c4)C3=O)CC2)c1 (centres undefined),i,i,i,i,i
COc1cc(/C=C(\C#N)C(=O)Nc2cccc(C(=O)O)c2)ccc1OCc1ccc(F)cc1,i,i,i,i,i
CCOC(=S)SCc1cn2cccc(C)c2n1,i,i,i,i,i
COc1ccc(OCC(=O)Nc2c(C(=O)N(CCN(C)C)Cc3ccco3)oc3ccccc23)cc1,i,i,-5.1*,i,i
O=c1[nH]c(S)c(/C=C2\C=Nc3ccccc32)s1,i,i,-5.4*,i,i
CC(C)[C@H](NC(=O)c1ccco1)C(=O)OCC(=O)c1ccc2c(c1)NC(=O)CO2,i,i,i,i,i
CCN1CCCC1CNC(=O)CCNC(=O)c1cc(OC)c(OC)c(OC)c1 (centres undefined),i,i,-6.5*,i,i
CCO[C@@H]1OC(C(=O)N2CCN(Cc3ccc4c(c3)OCO4)CC2)=C[C@H](c2coc3ccccc3c2=O)[C@H]1CCCO,i,i,-5.1*,i,i
CCOc1ccc(NS(=O)(=O)c2ccc(NC(=O)C3CC3)cc2)cc1,i,i,i,i,i
Cc1ccc(NC(=O)/C(Cl)=C\c2ccccc2)cc1,i,i,i,i,i
C/C(Cl)=C/CSc1nn2c(=O)c3ccccc3nc2s1,i,7.8*,i,i,i
Cc1cccc(C)c1Nc1nnc(SCC(=O)c2ccc(Br)s2)s1,i,i,i,-7.7*,i
CCCCOc1ccc(C(O)(CC)CCN2CCOCC2)cc1 (centres undefined),i,i,-6.3*,i,i
CSC1=N/C(=C\c2ccc(C)cc2)C(=O)S1,i,16*,i,i,i
Cc1ccc(CNC(=O)Cc2ccc(-n3cccc3)cc2)cc1,i,i,i,i,i
